According to ChEMBL document CHEMBL4725346, “Syntheses and Evaluation of New Bisacridine Derivatives for Dual Binding of G-Quadruplex and i-Motif in Regulating Oncogene c-myc Expression” (J Med Chem, 2020):
The source made the active and inactive calls. No cut-off for these calls is given here.

Legend:
SiHa [1] = test: Induction of cell cycle arrest in human SiHa cells assessed as accumulation of cells at S phase at 0.60 uM after 24 hrs by propidium iodide staining based flow cytometry (reference value: 17.74%); format: functional; conditions: dose 0.6 µM
Huh-7 = test: Antiproliferative activity against human Huh-7 cells after 48 hrs by MTT assay; format: functional, cell-based; conditions: Huh-7, 48 h
Outline: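 Cells seeded at 5.0×10^3 per well, pre-incubated 12 h at 37 °C, 5% CO2, then exposed to compounds for 48 h; DMSO-only control. MTT (2.5 mg/mL) added for 4 h, formazan dissolved in DMSO, absorbance at 570 nm. Each dose tested in triplicate; IC50 from percentage survival relative to negative control.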

[2] = Stabilization of 5'-FAM/3'-TAMRA labeled c-myc promoter i-motif DNA FPy33T (unknown origin) assessed as change in melting temperature at 1 uM by FRET assay (reference value: 53.2 degreeC)
Outline: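 FRET melting of dual FAM/TAMRA-labelled FPy33T annealed in 1× BPES (30 mM potassium phosphate, 1 mM EDTA, 100 mM KCl), pH 5.5. Final 0.2 µM DNA with or without ligand. Excitation 470 nm, emission 530 nm, read every 1 °C over 37–99 °C. ΔTm taken against DNA alone.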

CA46 [3] = test: Antiproliferative activity against human CA46 cells after 48 hrs by MTT assay; format: functional, cell-based
Quadruplex DNA [4] = test: Stabilization of c-myc promoter G-quadruplex DNA Pu27 (unknown origin) by 1H NMR spectra analysis; format: nucleic-acid assay
Outline: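 1D ¹H NMR titration with water suppression at 25 °C on a 600 MHz spectrometer. DNA at 0.5 mM in 10% D₂O/90% H₂O: Pu27 in 10 mM Tris-HCl pH 7.4, Py33 in 1× BPES pH 6.4. Annealed at 95 °C for 5 min before titration; ligand stock in d₆-DMSO.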

[5] = Stabilization of 5'-FAM/3'-TAMRA labeled hairpin DNA F10T (unknown origin) assessed as change in melting temperature at 1 uM by FRET assay (reference value: 59.1 degreeC)
SiHa [6] = test: Induction of cell cycle arrest in human SiHa cells assessed as accumulation of cells at S phase at 0.30 uM after 24 hrs by propidium iodide staining based flow cytometry (reference value: 17.74%); format: functional; conditions: dose 0.3 µM
SiHa [7] = test: Induction of cell cycle arrest in human SiHa cells assessed as accumulation of cells at S phase at 0.15 uM after 24 hrs by propidium iodide staining based flow cytometry (reference value: 17.74%); format: functional
Quadruplex DNA [8] = test: Stabilization of 5'-FAM/3'-TAMRA labeled c-myc promoter G-quadruplex DNA FPu22T (unknown origin) assessed as change in melting temperature at 1 uM by FRET assay (reference value: 66.5 degreeC); format: nucleic-acid assay
Outline: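 FRET melting of dual FAM/TAMRA-labelled FPu22T annealed in 10 mM Tris-HCl pH 7.4 with KCl. Final 0.2 µM DNA with or without ligand. Excitation 470 nm, emission 530 nm, read every 1 °C over 37–99 °C on a real-time PCR cycler. ΔTm = Tm(DNA+ligand) − Tm(DNA).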

[9] = Stabilization of c-myc promoter i-motif DNA Py33 (unknown origin) assessed as increase in slower migration band incubated overnight by silver staining based PAGE analysis
Outline: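 Py33 (3 µM) co-annealed with increasing ligand in 1× BPES pH 6.8 at 95 °C for 5 min, cooled, held at 4 °C overnight. Run on native 20% acrylamide in 1× TBE at 140 V for 5 h at 5 °C, then silver-stained.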

dsDNA = test: Binding affinity to 5'-biotin labeled duplex DNA (unknown origin) by surface plasmon resonance method; format: nucleic-acid assay
Outline: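 SPR: 5'-biotin DNA diluted to 1 μM and captured (1000 RU) on a sensor chip, with a blank cell as reference. Running buffers: Py33 in 20 mM MES pH 5.8, 100 mM KCl, 0.05% Tween-20; Pu27 and duplex in 50 mM Tris-HCl pH 7.4, 100 mM KCl. Six ligand concentrations serially diluted from DMSO stock. Association 260 s, dissociation 300 s at 25 °C; NaOH regeneration; blank sensorgrams subtracted.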

SiHa [10] = test: Induction of cell cycle arrest in human SiHa cells assessed as accumulation of cells at G0/G1 phase at 0.15 uM after 24 hrs by propidium iodide staining based flow cytometry (reference value: 42.28%); format: functional
[11] = Toxicity in BALB/c nude mouse xenografted with human SiHa cells assessed as effect on spleen weight at 15 mg/kg, ip administered once per 2 days for 18 days; format: organism-based; conditions: in vivo, 432 h, time 18 day
Outline: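 SiHa tumour fragments passaged from donor mice implanted in the underarm of female BALB/c nude mice (six per group). Compound given at 15 mg/kg ip once every two days for 18 days, with saline and cisplatin 0.2 mg/kg control groups. Body weight recorded every two days; at day 18 mice were sacrificed and organs weighed.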

Quadruplex DNA [12] = test: Stabilization of c-myc promoter G-quadruplex DNA Pu27 (unknown origin) assessed as effect on melting temperature at 5 uM by CD spectroscopy; format: nucleic-acid assay
Outline: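 CD melting: Pu27 diluted to 1 µM in 10 mM Tris-HCl, 5 mM KCl, pH 7.4, with or without ligand. Annealed at 95 °C for 5 min, slowly cooled, then heated at 1 °C/min while monitoring 260 nm. Tm obtained by curve fitting.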

CA46 [13] = test: Induction of cell cycle arrest in human CA46 cells assessed as accumulation of cells at G2/M phase at 0.15 to 0.6 uM after 24 hrs by propidium iodide staining based flow cytometry; format: functional; conditions: dose microM 0.15-0.6, time 24.0 hrs
SiHa [14] = test: Inhibition of c-myc transcription in human SiHa cells harboring c-myc deleted promoter G-quadruplex/i-motif (unknown origin) assessed as decrease in ratio of renilla/firefly luciferase activity at 0.025 to 0.1 uM after 48 hrs by dual-luciferase reporter assay; format: functional, cell-based; conditions: dose microM 0.025-0.1, time 48.0 hrs
Outline: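 Psicheck2 plasmid carrying deleted c-myc promoter (lacking NHE III₁ G/C-rich sequence), 200 ng, lipofected into SiHa cells. Compound added 8 h post-transfection, cells kept 48 h at 37 °C, washed with ice-cold PBS, then Renilla/Firefly luciferase activity ratio measured with a dual-luciferase kit.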

SiHa [15] = test: Induction of cell cycle arrest in human SiHa cells assessed as accumulation of cells at G2/M phase at 0.30 uM after 24 hrs by propidium iodide staining based flow cytometry (reference value: 29.71%); format: functional; conditions: dose 0.3 µM
Quadruplex DNA [16] = test: Binding affinity to c-myc promoter G-quadruplex/i-motif in human SiHa cells assessed as reduction in c-myc mRNA level at 1.25 uM incubated for 24 hrs by qRT-PCR analysis; format: cell-based; set-up: scale not given: the % may be the effect or the level left
Outline: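 SiHa cells at 0, 0.625, 1.25 and 2.5 μM for 24 h; DMSO control. Total RNA extracted with TRIzol. 1.5 μg RNA reverse-transcribed with oligo dT18 and M-MLV (42 °C 60 min). PCR of 30 cycles (95/58/72 °C), products run on 1.2% agarose. β-actin as internal control; three repeats.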

Question: Which Activity (SiHa [1]) does the source give for Cc1ccc2nc3ccc(C)cc3c(NCCCNCCNCCCNc3c4cc(C)ccc4nc4ccc(C)cc34)c2c1 here?
Answer: 13.58%

Question: And the IC50 (Huh-7)?
Answer: 0.16 µM

Question: And the ΔTm [2]?
Answer: 11 °C

Question: What about the Activity (CA46 [3]) of the same compound?
Answer: inactive

Question: And the Activity (Quadruplex DNA [4])?
Answer: Active

Question: And the ΔTm [5]?
Answer: 4.5 °C

Question: And the Activity (SiHa [6])?
Answer: 15.22%

Question: And the Activity (SiHa [7])?
Answer: 16.96%

Question: And the ΔTm (Quadruplex DNA [8])?
Answer: 9.9 °C

Question: And the Activity [9]?
Answer: Dose-dependent effect

Question: What about the Kd (dsDNA) of the same compound?
Answer: 18.5 µM

Question: And the Activity (SiHa [10])?
Answer: 37.96%

Question: What about the Activity [11] of the same compound?
Answer: Non-Toxic

Question: And the Activity (Quadruplex DNA [12])?
Answer: Active

Question: What about the Activity (CA46 [13]) of the same compound?
Answer: inactive

Question: What about the Activity (SiHa [14]) of the same compound?
Answer: inactive

Question: What about the Activity (SiHa [15]) of the same compound?
Answer: 42.47%

Question: What about the Activity (Quadruplex DNA [16]) of the same compound?
Answer: 40.1%
